Active and inactive are the calls of the source. The rule behind the calls is not given here.
Experiments:
Raji = assay: Cell viability of Raji cells at 320 nM; type: functional, Homo sapiens
Mus musculus [1] = species: Mus musculus; assay: Inhibition of TPA-induced skin tumor promotion in ICR mouse assessed as incidence of skin papilloma at 85 nmol after 10 weeks; type: functional
Summary of the method: (§1)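 Specific pathogen-free ICR mice, 15 per group, were initiated with DMBA and promoted with TPA, with or without 85 nmol compound. Papilloma incidence and mean papillomas per mouse were recorded up to 20 weeks of promotion. Groups were compared by Student's t-test.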

Human gammaherpesvirus 4 [2] = assay: Inhibition of TPA-induced Epstein-Barr virus early antigen activation assessed as EBV-EA induction in Raji cells at 0.32 nM after 48 hrs relative to TPA; values are per cent of control; conditions: human gammaherpesvirus 4, Raji
Human gammaherpesvirus 4 [3] = assay: Inhibition of TPA-induced Epstein-Barr virus early antigen activation assessed as EBV-EA induction in Raji cells at 320 nM after 48 hrs relative to TPA; values are per cent of control; conditions: human gammaherpesvirus 4, Raji
Mus musculus [4] = species: Mus musculus; assay: Inhibition of TPA-induced skin tumor promotion in ICR mouse assessed as reduction in number of skin papillomas at 85 nmol; type: functional, organism-based; summary of the method: as §1
[5] = Scavenging activity against NO generation in human Chang liver cells assessed as inhibition of NOR1-activation at 350 nM relative to NOR1; type: functional
Human gammaherpesvirus 4 [6] = assay: Inhibition of TPA-induced Epstein-Barr virus early antigen activation assessed as EBV-EA induction in Raji cells at 32 nM after 48 hrs relative to TPA; values are per cent of control; conditions: human gammaherpesvirus 4, Raji
Human gammaherpesvirus 4 [7] = assay: Inhibition of TPA-induced Epstein-Barr virus early antigen activation in Raji cells after 48 hrs; type: functional, organism-based; conditions: human gammaherpesvirus 4, Raji
Mus musculus [8] = species: Mus musculus; assay: Inhibition of TPA-induced skin tumor promotion in ICR mouse assessed as incidence of skin papilloma at 85 nmol after 20 weeks; type: functional; conditions: values are per cent of control; summary of the method: as §1
Human gammaherpesvirus 4 [9] = assay: Inhibition of TPA-induced Epstein-Barr virus early antigen activation assessed as EBV-EA induction in Raji cells at 3.2 nM after 48 hrs relative to TPA; values are per cent of control; conditions: human gammaherpesvirus 4, Raji

| Compound | Activity (Raji) | Papilloma incidence % (Mus musculus [1]) | level, % of control at 0.00032 µM (Human gammaherpesvirus 4 [2]) | level, % of control at 0.32 µM (Human gammaherpesvirus 4 [3]) | Activity (Mus musculus [4]) | Activity [5] | level, % of control at 0.032 µM (Human gammaherpesvirus 4 [6]) | IC50 (Human gammaherpesvirus 4 [7]) | response, % of control (Mus musculus [8]) | level, % of control at 0.0032 µM (Human gammaherpesvirus 4 [9]) |
| --- | --- | --- | --- | --- | --- | --- | --- | --- | --- | --- |
| CC(C)C(O)(CO)CC[C@@H](C)[C@H]1CC[C@@]2(C)[C@@H]3CC[C@H]4C(C)(C)[C@@H](O)CC[C@@]45C[C@@]35CC[C@]12C (some centres not stated) | 70% | 20% | 81% | 0% | Active | 2.2 | 13% | 6.1 nM | 80% | 63.2% |
| COCC(O)(CC[C@@H](C)[C@H]1CC[C@@]2(C)[C@@H]3CC[C@H]4C(C)(C)[C@@H](O)CC[C@@]45C[C@@]35CC[C@]12C)C(C)C (some centres not stated) | 70% | 27% | 83.1% | 0% | Active | 2.1 | 15.2% | 6.7 nM | 87% | 65.4% |
| C=C(CC[C@@H](C)[C@H]1CC[C@@]2(C)[C@@H]3CC[C@H]4C(C)(C)[C@@H](OC(=O)/C=C/c5ccc(O)c(OC)c5)CC[C@@]45C[C@@]35CC[C@]12C)C(C)C | 70% |  | 100% | 17.6% |  | 1.8 | 54.7% | 15.8 nM |  | 82% |

Source: ChEMBL document CHEMBL1143693, “Cancer chemopreventive effects of cycloartane-type and related triterpenoids in in vitro and in vivo models” (J Nat Prod, 2007)
